Active and inactive are the calls of the source. The calls are words filed in the database; no cut-off is given here.
Columns and labels:
[1] = test system: MDA-MB-231; assay: Antiproliferative activity against human MDA-MB-231 cells; type: functional, cell-based
[2] = test system: MDA-MB-468; assay: Effect on total STAT3 level in human MDA-MB-468 cells at 0.3 to 3 uM measured after 3 hrs by Western blot analysis; type: functional, cell-based; settings: dose 0.3-3 µM
How it was run: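 Breast cancer cells were treated with vehicle (0.1% DMSO) or compound, then lysed in RIPA with PMSF and phosphatase inhibitors. 20–50 μg protein was run on 8 or 12% SDS-PAGE, blotted to PVDF, blocked in 5% BSA, probed with primary antibodies overnight at 4 °C, then HRP secondaries, with ECL detection.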

[3] = molecular target: T1, Signal transducer and activator of transcription 3 (Homo sapiens, UniProt P40763); assay: Inhibition of Flag-tagged STAT3 dimerization (unknown origin) expressed in HEK293T cells after 24 hrs by confocal microscopic analysis; type: cell-based; settings: dose 1-3 µM
How it was run: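 HEK-293T cells transfected with HA-STAT3 and Flag-STAT3. After 24 h, treated with vehicle (0.1% DMSO) or compound for 24 h, with IL-6 100 ng/mL added for 30 min. Fixed in paraformaldehyde, permeabilised with Triton X-100, stained with anti-HA and anti-Flag plus Alexa 488/555 secondaries and DAPI. Confocal imaging for colocalisation.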

[4] = molecular target: T1, Signal transducer and activator of transcription 3; assay: Inhibition of Flag-tagged STAT3 dimerization (unknown origin) expressed in HEK293T cells preincubated for 3 hrs followed by IL-3 stimulation by immunoprecipitation analysis; type: cell-based; settings: dose 1-3 µM
[5] = molecular target: T1, Signal transducer and activator of transcription 3; assay: Inhibition of STAT3 DNA binding in human MDA-MB-468 cells at 0.3 to 1 uM after 3 hrs by EMSA analysis; type: cell-based; settings: dose 0.3-1 µM
How it was run: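 Cells exposed to vehicle or compound for 3 h. Nuclear extracts prepared and BCA-quantified. Nuclear protein (8–10 µg) incubated with biotinylated STAT3 or STAT5 probe, resolved on 6% native polyacrylamide gel, transferred to nylon membrane and detected with a gel-shift kit.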

[6] = molecular target: T1, Signal transducer and activator of transcription 3; assay: Inhibition of STAT3 in human HCC70 cells assessed as downregulation of Bcl-xL expression at 0.3 to 3 uM after 24 hrs by western blot analysis; type: cell-based; settings: dose 0.3-3 µM
How it was run: (§1)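 TNBC cells given vehicle (0.1% DMSO) or graded compound levels for 24 h, lysed in RIPA with PMSF and phosphatase inhibitors. BCA-quantified lysate (20–50 µg) run on SDS-PAGE, transferred to PVDF, blocked in 5% BSA. Probed overnight at 4 °C for Bcl-xL, Mcl-1 and c-Myc, with β-actin. HRP secondary, ECL detection. Three independent experiments.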

[7] = molecular target: T1, Signal transducer and activator of transcription 3; assay: Inhibition of STAT3 in human HCC70 cells assessed as downregulation of Mcl-1 expression at 0.3 to 3 uM after 24 hrs by western blot analysis; type: cell-based; settings: dose 0.3-3 µM; how it was run: as §1
[8] = test system: MDA-MB-231; assay: Inhibition of colony formation in human MDA-MB-231 cells at 0.3 uM after 10 to 15 days by crystal violet staining based assay; type: functional, cell-based; settings: time 10-15 day
How it was run: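 Cells seeded at 0.5×10^3–1×10^3 per well; compound added the next day. Medium and compound renewed every 2–3 days. After about 10–15 days, colonies fixed with 4% paraformaldehyde, stained with crystal violet, scanned and quantified by image analysis. Triplicate.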

[9] = test system: MDA-MB-231; assay: Induction of apoptosis in human MDA-MB-231 cells assessed as viable cells at 1 uM after 48 hrs by Annexin-V-FITC/propidium iodide staining based flow cytometric analysis (reference value: 93.4%); type: functional; settings: read-out: Activity
[10] = Induction of apoptosis in human MDA231-LM2-4175 cells assessed as late apoptotic cells at 1 uM after 48 hrs by Annexin-V-FITC/propidium iodide staining based flow cytometric analysis (reference value: 2.60%); type: functional
[11] = test system: MDA-MB-468; assay: Induction of apoptosis in human MDA-MB-468 cells assessed as viable cells at 1 uM after 48 hrs by Annexin-V-FITC/propidium iodide staining based flow cytometric analysis (reference value: 95.5%); type: functional; settings: read-out: Activity
[12] = test system: MDA-MB-468; assay: Induction of apoptosis in human MDA-MB-468 cells assessed as early apoptotic cells at 3 uM after 48 hrs by Annexin-V-FITC/propidium iodide staining based flow cytometric analysis (reference value: 2.66%); type: functional
[13] = test system: MDA231-LM2-4175; assay: Induction of apoptosis in human MDA231-LM2-4175 cells assessed as increase in caspase-7 cleavage at 1 uM after 48 hrs by Western blot analysis; type: functional, cell-based
How it was run: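 Breast cancer cells given vehicle (0.1% DMSO) or compound, then lysed in RIPA buffer with PMSF and phosphatase inhibitors. BCA-quantified lysate (20–50 µg) run on 8 or 12% SDS-PAGE and transferred to PVDF. Blocked in 5% BSA, probed overnight at 4 °C for PARP and cleaved caspase-7, HRP secondary, ECL detection. β-actin as loading control.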

[14] = test system: MDA-MB-231; assay: Inhibition of cell migration in human MDA-MB-231 cells incubated for 12 to 96 hrs by wound healing assay; type: functional, cell-based; settings: dose 0.3-3 µM, time 12-96 hrs
How it was run: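 Cells grown to 100% confluence, then scratched with a pipette tip. Treated with 0–3 μM until vehicle-treated cells had migrated into the scratch. Images taken by microscope after about 12–96 h. Triplicate experiments.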

[15] = test system: HCC70; assay: Inhibition of cell migration in human HCC70 cells incubated for 12 to 96 hrs by wound healing assay; type: functional, cell-based; settings: dose 0.3-3 µM, time 12-96 hrs
How it was run: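 Confluent monolayer (0.8–1.2×10^6 cells/well) scratched with a pipette tip, then treated with 0–3 µM compound until vehicle cells filled the gap. Imaged by microscope after about 12–96 h. Triplicate.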

[16] = Tmax in Sprague-Dawley rat at 10 mg/kg, po measured up to 24 hrs by LC-MS/MS analysis; type: ADME, organism-based; settings: in vivo
How it was run: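 Male SD rats dosed orally at 10 mg/kg in DMSO/0.5% HPMC (5/95, v/v). Blood drawn at 0.25, 0.5, 1, 2, 4, 8 and 24 h for plasma. Plasma analysed by LC-MS/MS on a UPLC BEH phenyl column with 0.1% formic acid water/acetonitrile.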

[17] = AUC(0 to infinity) in Sprague-Dawley rat at 10 mg/kg, po measured up to 24 hrs by LC-MS/MS analysis; type: ADME, organism-based; parameters: route oral, dose 10 mg/kg, time <=24; settings: in vivo
How it was run: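 Male SD rats given a single oral dose of 10 mg/kg in DMSO/0.5% HPMC (5/95, v/v). Blood was drawn at 0.25, 0.5, 1, 2, 4, 8 and 24 h, and plasma was analysed by LC-MS/MS on a BEH phenyl column with a formic acid water/acetonitrile mobile phase.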

[18] = test system: MDA231-LM2-4175; assay: Antitumor activity against human MDA231-LM2-4175 cells xenografted in mouse assessed as reduction in Ki67 expression at 5 to 15 mg/kg, iv administered once daily for 20 days by immunohistochemical analysis; type: functional, organism-based; settings: dose 5-15 mg/kg, time 20.0 day
[19] = test system: Breast cancer cell line; assay: Antitumor activity against patient-derived breast cancer cells xenografted in NOD/SCID mouse assessed as reduction in Bcl-xL expression at 5 to 15 mg/kg, iv administered once daily for 20 days by Western blotting analysis; type: functional, organism-based; settings: Homo sapiens, dose 5-15 mg/kg, time 20.0 day
[20] = Toxicity in NOD/SCID mouse xenografted with patient-derived breast cancer cells assessed as change in body weight at 5 to 15 mg/kg, ip administered once daily for 20 days; settings: in vivo, 480 h

T1 sequence (P40763 whole entry): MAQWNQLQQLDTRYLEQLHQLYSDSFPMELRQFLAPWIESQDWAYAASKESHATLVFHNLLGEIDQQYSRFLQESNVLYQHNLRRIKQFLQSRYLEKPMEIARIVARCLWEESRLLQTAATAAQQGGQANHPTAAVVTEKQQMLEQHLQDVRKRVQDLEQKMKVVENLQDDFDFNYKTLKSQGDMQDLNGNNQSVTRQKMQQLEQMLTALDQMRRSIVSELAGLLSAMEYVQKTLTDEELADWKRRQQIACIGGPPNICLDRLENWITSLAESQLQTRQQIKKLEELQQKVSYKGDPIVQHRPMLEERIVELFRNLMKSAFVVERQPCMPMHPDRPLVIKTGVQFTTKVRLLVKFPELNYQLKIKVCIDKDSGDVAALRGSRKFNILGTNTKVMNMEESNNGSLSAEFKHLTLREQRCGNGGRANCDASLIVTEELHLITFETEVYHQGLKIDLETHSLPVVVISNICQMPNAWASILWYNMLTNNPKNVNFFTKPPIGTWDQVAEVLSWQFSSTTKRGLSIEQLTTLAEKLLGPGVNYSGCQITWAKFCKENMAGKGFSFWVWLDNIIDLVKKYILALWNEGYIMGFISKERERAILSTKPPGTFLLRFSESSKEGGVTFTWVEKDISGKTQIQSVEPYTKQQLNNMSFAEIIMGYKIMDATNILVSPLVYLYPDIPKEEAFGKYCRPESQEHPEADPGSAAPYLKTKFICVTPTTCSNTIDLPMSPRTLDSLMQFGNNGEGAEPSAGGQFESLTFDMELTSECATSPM

O=C(Cc1c(-c2ccccc2)nc2ccccn12)Nc1ccc2c(c1)S(=O)(=O)C=C2
IC50 [1]: 1200 nM | Activity [2]: inactive | inhibition [3]: Dose-Dependent Effect | inhibition [4]: Dose-Dependent Effect | inhibition [5]: Active | inhibition [6]: Active | inhibition [7]: Active | inhibition [8]: Active | viability at 1 µM [9]: 83.5% | Activity [10]: 4% | viability at 1 µM [11]: 57.9% | Activity [12]: 32.3% | Activity [13]: Active | inhibition [14]: Dose-Dependent Effect | inhibition [15]: Dose-Dependent Effect | Tmax [16]: 1.67 h | AUC(0-inf) [17]: 56.1 ng·h/mL | Activity [18]: inactive | Activity [19]: Active | Activity [20]: Non-Toxic

Reference: ChEMBL document CHEMBL4825680, “Structure-based discovery of potent and selective small-molecule inhibitors targeting signal transducer and activator of transcription 3 (STAT3)” (Eur J Med Chem, 2021)
